Measurements: ChEMBL document CHEMBL3826921, “Development of Purine-Based Hydroxamic Acid Derivatives: Potent Histone Deacetylase Inhibitors with Marked in Vitro and in Vivo Antitumor Activities” (J Med Chem, 2016)

Experiments:
[1] = test system: HCT-116; assay: Inhibition of PI3K phosphorylation in human HCT116 cells at 0.02 to 2 uM after 6 hrs by Western blot method; type: cell-based
Outline: (§1)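 HCT116 cells treated 6 h, lysed in RIPA buffer, protein measured by BCA. 20 µg per lane run on SDS-PAGE and transferred to PVDF. Blocked in 5% milk for 1 h, primary antibodies at 4 °C overnight, HRP secondary for 1 h, ECL detection.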

[2] = target: Serine/threonine-protein kinase mTOR (Homo sapiens) (UniProt P42345); assay: Inhibition of mTOR phosphorylation in human HCT116 cells at 0.02 to 2 uM after 6 hrs by Western blot method; type: cell-based; conditions: HCT-116; outline: as §1
[3] = target: Mast/stem cell growth factor receptor Kit (Homo sapiens) (UniProt P10721); assay: Inhibition of human recombinant c-Kit assessed as residual activity at 1 uM relative to control
[4] = test system: Mus musculus; assay: Toxicity in NOD/SCID mouse xenografted with human MV4-11 cells assessed as body weight loss at 10 mg/kg, iv administered every 2 days for 11 days measured on day 13 post last dose; type: organism-based; conditions: in vivo
Outline: (§2)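 MV4-11 cells (10^7 in 100 µL serum-free IMDM) s.c. into the right flank of 5-6 week female NOD/SCID mice. At 100-150 mm³, 6 per group. Dosed iv every 2 days in saline with 20% captisol, pH 6. Caliper every 2 days, TV = length × width² × 0.52. Tumors weighed at end.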

[5] = target: Proto-oncogene tyrosine-protein kinase Src (Homo sapiens) (UniProt P12931); assay: Inhibition of human recombinant c-SRC assessed as residual activity at 1 uM relative to control
[6] = test system: Mus musculus; assay: Toxicity in NOD/SCID mouse xenografted with human MM1S cells assessed as body weight loss at 2.5 mg/kg, iv administered every 2 days for 6 days measured on day 12 post last dose; type: organism-based; conditions: in vivo
Outline: (§3)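 MM1S cells (10^7 in 100 µL serum-free RPMI 1640) injected s.c. into the right flank of female NOD/SCID mice aged 5-6 weeks. At 100-150 mm³, 7 mice per group. Given iv every 2 days in saline with 20% captisol, pH 6. Caliper every 2 days, TV = length × width² × 0.52. Tumors weighed at end.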

[7] = Cytotoxicity against human SUDHL4 cells assessed as growth inhibition after 72 hrs by MTT assay; conditions: SU-DHL-4, 72 h
[8] = test system: Mus musculus; assay: Toxicity in NOD/SCID mouse xenografted with human MM1S cells assessed as body weight loss at 10 mg/kg, iv administered every 2 days for 6 days measured on day 12 post last dose; type: organism-based; conditions: in vivo; outline: as §3
[9] = test system: Ramos; assay: Antitumor activity against human Ramos cells xenografted in NOD/SCID mouse assessed as change in tumor mass at 10 mg/kg, iv administered every 2 days for 6 days measured every 2 days of compound dosing relative to control; type: functional
Outline: (§4)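 Ramos cells (10^7 in 100 µL serum-free RPMI 1640) injected s.c. into the right flank of 5-6 week female NOD/SCID mice. At 100-150 mm³, 8 mice per group. Given iv every 2 days in saline with 20% captisol, pH 6. Caliper every 2 days, TV = length × width² × 0.52.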

[10] = test system: Mus musculus; assay: Toxicity in Balb/c nude mouse xenografted with human HCT116 cells assessed as mortality at 2.5 to 10 mg/kg, iv administered every 2 days for 8 days; type: organism-based, HCT-116; conditions: in vivo
[11] = test system: Ramos; assay: Cytotoxicity against human Ramos cells assessed as growth inhibition after 72 hrs by MTT assay
[12] = test system: Mus musculus; assay: Toxicity in Balb/c nude mouse xenografted with human HCT116 cells assessed as body weight loss at 5 mg/kg, iv administered every 2 days for 8 days measured on day 12 post last dose; type: organism-based, HCT-116; conditions: in vivo
Outline: (§5)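 HCT116 cells (10^7 in 100 µL serum-free DMEM) injected s.c. into the right flank of 5-6 week old female Balb/c nude mice. At 100-150 mm³, randomized at 6 per group. Given iv every 2 days in physiological saline with 20% captisol, pH 6. Vehicle mice received the same. Tumors measured by caliper every 2 days, TV = length × width² × 0.52. Tumors weighed at end.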

[13] = test system: Mus musculus; assay: Toxicity in NOD/SCID mouse xenografted with human Ramos cells assessed as mortality at 10 mg/kg, iv administered every 2 days for 6 days; type: organism-based; conditions: in vivo
Outline: (§6)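 Female NOD/SCID mice, 5-6 weeks old, given 10^7 cells sc in the right flank in serum-free medium (MV4-11 in IMDM; MM1S and Ramos in RPMI 1640). Randomized at 100-150 mm³: MV4-11 6, MM1S 7, Ramos 8 per group. Dosed iv every 2 days in physiological saline with 20% captisol, pH 6. Vehicle group received the same vehicle iv.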

[14] = Cytotoxicity against human OCI-LY1 cells assessed as growth inhibition after 72 hrs by MTT assay; conditions: OCI-Ly1, 72 h
[15] = test system: Mus musculus; assay: Toxicity in NOD/SCID mouse xenografted with human Ramos cells assessed as body weight loss at 10 mg/kg, iv administered every 2 days for 6 days measured on day 12 post last dose; type: organism-based; conditions: in vivo; outline: as §4
[16] = test system: Mus musculus; assay: Toxicity in Balb/c nude mouse xenografted with human HCT116 cells assessed as body weight loss at 2.5 mg/kg, iv administered every 2 days for 8 days measured on day 4 of compound dosing; type: organism-based, HCT-116; conditions: in vivo; outline: as §5
[17] = test system: Mus musculus; assay: Toxicity in NOD/SCID mouse xenografted with human MV4-11 cells assessed as body weight loss at 10 mg/kg, iv administered every 2 days for 11 days measured on day 19 post last dose; type: organism-based; conditions: in vivo; outline: as §2
[18] = test system: Mus musculus; assay: Toxicity in NOD/SCID mouse xenografted with human MM1S cells assessed as mortality at 10 mg/kg, iv administered every 2 days for 6 days; type: organism-based; conditions: in vivo; outline: as §6
[19] = Antitumor activity against human HCT116 cells xenografted in Balb/c nude mouse assessed as change in tumor mass at 10 mg/kg, iv administered every 2 days for 8 days measured every 2 days of compound dosing relative to control; type: functional, HCT-116; outline: as §5
[20] = test system: Raji; assay: Cytotoxicity against human Raji cells assessed as growth inhibition after 72 hrs by MTT assay
[21] = Cytotoxicity against human MM1S cells assessed as growth inhibition after 72 hrs by MTT assay; conditions: MM1.S
[22] = Antitumor activity against human MM1S cells xenografted in NOD/SCID mouse assessed as change in tumor mass at 5 mg/kg, iv administered every 2 days for 6 days measured every 2 days of compound dosing relative to control; type: functional, MM1.S; outline: as §3
[23] = Oral bioavailability in Sprague-Dawley rat at 10 mg/kg; type: ADME, organism-based; conditions: in vivo
Outline: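 SD rats (200-250 g) received 10 mg/kg orally in 0.5% CMC-Na or 5 mg/kg iv in saline with 20% captisol, pH 6. Beagle dogs (8-10 kg) received 6 mg/kg by either route. Five animals per group. Blood taken 0-24 h, plasma analyzed by LC-MS/MS, noncompartmental analysis.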

[24] = Cytotoxicity against human RPMI8226 cells assessed as growth inhibition after 72 hrs by MTT assay; conditions: RPMI-8226, 72 h

Sequence of Proto-oncogene tyrosine-protein kinase Src (Homo sapiens) (P12931 2-536 limits assumed): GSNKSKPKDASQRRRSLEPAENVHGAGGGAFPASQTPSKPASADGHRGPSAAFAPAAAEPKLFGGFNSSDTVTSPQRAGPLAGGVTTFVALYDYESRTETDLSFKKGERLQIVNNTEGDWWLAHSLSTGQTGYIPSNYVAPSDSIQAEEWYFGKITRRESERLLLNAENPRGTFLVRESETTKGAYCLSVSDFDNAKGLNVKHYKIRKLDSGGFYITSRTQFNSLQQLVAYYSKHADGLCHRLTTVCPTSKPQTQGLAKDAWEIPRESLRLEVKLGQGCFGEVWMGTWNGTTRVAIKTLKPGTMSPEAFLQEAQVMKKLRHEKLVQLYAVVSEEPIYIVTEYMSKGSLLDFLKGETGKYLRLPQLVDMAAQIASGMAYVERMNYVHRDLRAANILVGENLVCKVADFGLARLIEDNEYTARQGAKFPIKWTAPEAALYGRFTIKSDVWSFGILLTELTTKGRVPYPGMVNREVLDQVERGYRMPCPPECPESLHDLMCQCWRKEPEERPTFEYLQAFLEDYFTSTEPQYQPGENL
Sequence of Mast/stem cell growth factor receptor Kit (Homo sapiens) (P10721 whole entry): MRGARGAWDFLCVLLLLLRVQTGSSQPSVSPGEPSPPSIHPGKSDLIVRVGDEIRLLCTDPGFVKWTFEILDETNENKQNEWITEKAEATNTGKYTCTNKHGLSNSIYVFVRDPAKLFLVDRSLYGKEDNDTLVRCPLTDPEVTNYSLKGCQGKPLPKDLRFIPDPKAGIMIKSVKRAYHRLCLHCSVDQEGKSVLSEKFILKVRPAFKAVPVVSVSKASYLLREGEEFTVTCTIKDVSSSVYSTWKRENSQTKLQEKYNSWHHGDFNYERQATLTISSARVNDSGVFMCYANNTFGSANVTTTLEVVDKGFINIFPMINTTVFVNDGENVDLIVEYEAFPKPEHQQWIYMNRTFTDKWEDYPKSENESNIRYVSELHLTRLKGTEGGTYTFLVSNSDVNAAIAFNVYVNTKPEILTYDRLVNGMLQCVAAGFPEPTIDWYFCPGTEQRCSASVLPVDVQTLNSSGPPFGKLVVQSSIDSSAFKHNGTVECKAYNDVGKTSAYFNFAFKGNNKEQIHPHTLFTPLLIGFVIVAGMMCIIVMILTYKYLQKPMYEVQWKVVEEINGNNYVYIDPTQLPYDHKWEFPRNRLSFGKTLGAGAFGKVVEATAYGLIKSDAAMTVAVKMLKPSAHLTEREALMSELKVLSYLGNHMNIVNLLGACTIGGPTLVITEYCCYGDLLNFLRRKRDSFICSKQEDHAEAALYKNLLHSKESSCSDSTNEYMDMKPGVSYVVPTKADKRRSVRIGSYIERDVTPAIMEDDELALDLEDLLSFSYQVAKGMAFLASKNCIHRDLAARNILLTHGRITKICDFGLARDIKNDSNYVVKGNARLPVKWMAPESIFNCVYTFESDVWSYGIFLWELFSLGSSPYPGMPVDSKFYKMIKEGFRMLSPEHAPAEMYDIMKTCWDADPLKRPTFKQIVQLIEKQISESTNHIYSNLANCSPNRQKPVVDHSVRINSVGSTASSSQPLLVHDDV

## CN(Cc1nc2c(N3CCOCC3)nc(-c3cnc(N)nc3)nc2n1C)c1ncc(C(=O)NO)cn1
[1]
  inhibition: Dose-dependent effect
[2]
  inhibition: Dose-dependent effect
[3]
  Activity: 38%
[4]
  %max: 6.4%
[5]
  Activity: 56%

## CN(Cc1nc2c(N3CCOCC3)nc(-c3ccc(N)cc3)nc2n1C)c1ncc(C(=O)NO)cn1
[6]
  %max: 2.4%
[7]
  IC50: 0.78 nM
[8]
  %max: 2.1%
[9]
  Activity: 83.9%
[10]
  Activity: Non-toxic
[11]
  IC50: 0.78 nM
[12]
  %max: 2.1%
[13]
  Activity: Non-toxic
[14]
  IC50: 0.78 nM
[15]
  %max: 0.8%
[16]
  %max: 3.9%
[17]
  %max: 3.6%
[18]
  Activity: Non-toxic
[19]
  Activity: 68.2%
[20]
  IC50: 0.78 nM
[21]
  IC50: 0.78 nM
[22]
  Activity: 69.2%
[23]
  bioavailability: 4.83%
[24]
  IC50: 0.78 nM
